An excerpt weighted towards active compounds, which were near 2.6% of everything screened.
SENP1 FRET inh: human SENP1 catalytic domain inhibitors, primary screen, biochemical, FRET, uHTS; Sentrin-specific protease 1 (Homo sapiens), Q9P0U3; inhibition, % at 10 µM; recombinant SENP1 catalytic domain, CyPet-SUMO1-YPet FRET cleavage; AID 624204, 2012; 360,000 compounds, 0.21% hits;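 active = inhibition at least 30% at 10 µM, raw YFP signal under a set limit, fluorescence ratio 0.5 to 1.5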;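 note: 0% = enzyme with DMSO and 100% = no enzyme wells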
Target sequence (Q9P0U3 419-644 limits assumed): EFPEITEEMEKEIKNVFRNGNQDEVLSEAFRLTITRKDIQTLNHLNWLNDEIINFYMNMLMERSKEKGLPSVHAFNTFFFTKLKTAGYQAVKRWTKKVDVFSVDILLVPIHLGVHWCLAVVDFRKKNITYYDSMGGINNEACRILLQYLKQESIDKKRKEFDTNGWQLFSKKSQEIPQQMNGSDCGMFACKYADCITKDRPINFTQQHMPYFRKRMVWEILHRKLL
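Compound: 10 µM single point, 0.5% DMSO; Test system: hSENP1 catalytic domain, recombinant; Timing: 50 min reaction at room temperature; Technique: FRET, CFP and YFP emission; Control set: no-enzyme wells low, DMSO-plus-enzyme wells high control.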
SENP8 block-1: human SENP8 protease inhibitors, primary screen, biochemical, fluorescence, Nedd8 protein substrate, uHTS. inhibition, % at 20 µM. 360,000 compounds, 0.64% hits. AID 602440, 2012. recombinant SENP8; in the data active = inhibition mostly above about 40%, no sharp cut-off; inactive = mostly below about 27%
SENP8 block-2: SENP8 protease inhibitors, primary screen, biochemical, luminescence | 330,000 compounds, 1.2% hits | purified SENP8, Z-RLRGG-aminoluciferin cleavage | inhibition, % at 10 µM; in the data active = inhibition above about 50%
Platelet DG rel: inhibitors of platelet dense granule secretion, primary screen, cell-based, MLPCN, human platelets. human platelet-rich plasma, SFLLRN dense granule ATP release, luminescence. inhibition, %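 (compounds screened at 7.5 µM in platelet-rich plasma)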. 300,000 compounds, 0.22% hits;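 active = mean replicate score, as percent of positive control, at or above 50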
SENP6 block: SENP6 protease inhibitors, primary screen, biochemical, luminescence, uHTS; Sentrin-specific protease 6 (Homo sapiens), Q9GZR1; Recombinant SENP6 catalytic domain, aminoluciferin luminescence; inhibition, % at 10 µM; 330,000 compounds, 1.8% hits; AID 2599, 2010;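 active = inhibition above about 50% at the single tested dose, limit read from the data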;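 note: plate controls were DMSO wells with enzyme for no effect and DMSO wells lacking enzyme for full effect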
SENP7 block: SENP7 protease inhibitors, primary screen, biochemical, luminescence, uHTS; recombinant SENP7, Z-RLRGG-aminoluciferin luminescence, 40 min; Sentrin-specific protease 7 (Homo sapiens), Q9BQF6; 330,000 compounds, 1.5% hits; AID 434973, 2010; inhibition, % at 5 µM;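 active = inhibition above about 50% at the single test dose, limit read from the data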;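 note: plate controls were DMSO with enzyme for no effect and no enzyme buffer wells for full effect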
Target sequence (Q9BQF6 706-1050 limits assumed): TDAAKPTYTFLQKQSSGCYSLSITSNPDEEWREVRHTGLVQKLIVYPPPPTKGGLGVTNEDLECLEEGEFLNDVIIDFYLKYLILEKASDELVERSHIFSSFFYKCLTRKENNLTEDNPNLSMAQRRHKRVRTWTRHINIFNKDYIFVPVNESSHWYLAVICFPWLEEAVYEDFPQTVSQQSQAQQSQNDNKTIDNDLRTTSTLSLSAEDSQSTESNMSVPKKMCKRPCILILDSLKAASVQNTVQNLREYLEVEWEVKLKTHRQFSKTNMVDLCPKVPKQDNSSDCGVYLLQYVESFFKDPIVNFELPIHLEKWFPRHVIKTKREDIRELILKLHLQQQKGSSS
SENP8 conf: human SENP8 protease inhibitors, confirmation, biochemical, Nedd8 protein substrate, single concentration. inhibition, % at 25 µM. shares compounds with SENP8 block-1. purified SENP8, Nedd8-AMC/pro-Nedd8 cleavage fluorescence, 30 min. 1,400 compounds, 15% hits; in the data active = inhibition mostly above about 39%, no sharp cut-off; inactive = mostly below about 34%
Starred values were filed as active, the others as inactive; . = no result given.

SMILES	SENP1 FRET inh	SENP8 block-1	SENP8 block-2	Platelet DG rel	SENP6 block	SENP7 block	SENP8 conf
Cc1c(C(=O)NCCSCc2cccc(C(F)(F)F)c2)cnn1-c1ccc(F)cc1	-3	5	-5	-21	3	1	.
COC(=O)c1c(SCC(=O)Nc2ccc(C)c(C)c2)nc(=O)[nH]c1C	-5	44*	1	-1	-1	-4	4
CC1(C)CC[C@]2(CO)CC[C@]3(C)C(=CCC4[C@@]5(C)CC[C@H](O)[C@@](C)(CO)C5CC[C@]43C)[C@@H]2C1 (stereo not given in full)	1	11	-4	.	-16	1	.
CC(C)(C)CC(=O)NCCCCCCNC(=O)CC(C)(C)C	-2	6	-5	0	-4	-1	.
O=C(Nc1c(-c2ccccc2)[nH][nH]c1=O)c1cccc(C(F)(F)F)c1	3	49*	.	.	.	.	13
Cc1cccc(/C=N/NC(=O)Cc2ccc(Cl)cc2)c1O	1	-19	16	2	-20	-1	.
CCOc1ccc(/C=N/O)cc1	1	10	8	1	-7	-3	.
COc1ccc(NC(=O)CN2CCc3ccccc3C2)cc1S(=O)(=O)N1CCOCC1	-6	47*	-10	-7	5	-6	8
COc1ccc(/C=C/C(=O)NC(=S)Nc2ccc(N3CCN(C(C)=O)CC3)cc2)cc1	2	51*	-3	8	-7	2	13
Cc1ccc(-c2nc3ccccc3[nH]2)cn1	-1	-379	5	33	48	43	.
CCC(C)[C@H](NC(=O)N1CC(=O)Nc2ccccc21)C(=O)N[C@H](Cc1ccccc1)C(=O)O (stereo not given in full)	2	41*	-9	1	0	-3	-4
O=C(CNC(=O)c1ccccc1)N/N=C/c1cccs1	0	19	-6	-4	8	1	.
O=C(Nc1ccccc1F)c1ccc(CNS(=O)(=O)c2cccc(C(F)(F)F)c2)cc1	2	48*	4	-5	-2	4	7
CCc1nc2ccccc2c(C(=O)OCCN2C(=O)c3ccccc3C2=O)c1C	1	42*	5	0	1	3	32
S=C(Nc1ccc2c(c1)OCO2)Nc1ccc2c(c1)OCO2	-9	53*	5	16	37	7	21
C(=N\Nc1nc2ccccc2[nH]1)/c1ccc2ncccc2c1	-11	-398	-10	12	-25	31	.
COCCN(C(=O)CCCc1nc2ccccc2s1)c1c(N)n(CC(C)C)c(=O)[nH]c1=O	-44	-61	-5	.	-11	-4	.
O=C(NNc1ccccc1)Nc1cc(Cl)ccc1Cl	4	48*	.	.	.	.	10
Cc1cc(C)n(-c2ccc(C(=O)OCC(=O)Nc3ccc(S(=O)(=O)N4CCCCC4)cc3)cc2)n1	1	48*	-11	4	-11	-2	17
Cn1cc(S(=O)(=O)NCc2ccc(F)cc2)c(=O)n(C)c1=O	2	3	4	2	2	-7	.
CCOc1ccc(NC(=S)Nc2ccc3nsnc3c2)cc1	-26	43*	-8	-1	-25	-5	39
O=C(COC(=O)c1cc(S(=O)(=O)N2CCOCC2)ccc1Cl)Nc1ccc2c(c1)OCO2	-3	45*	-2	-4	-7	4	11
O=C(NC1CCCCC1)C(c1ccnc2ccccc12)N1CCc2ccccc2C1 (stereo not given)	-11	51*	.	.	.	.	91*
Cc1noc(C)c1Cn1c(C)c(C(=O)NCc2ccc3c(c2)OCCO3)sc1=O	-1	-4	.	.	.	.	.
O=C(NCCN1CCCC1)c1ccccc1Cl	0	17	2	-4	0	0	.
SMILES	SENP1 FRET inh	SENP8 block-1	SENP8 block-2	Platelet DG rel	SENP6 block	SENP7 block	SENP8 conf
Oc1cccc2c3c(oc12)CCCC3	0	26	2	13	-17	5	.
COc1cc(/C=N/NC(=O)C(=O)/C=C2\NC3(CCCC3)Cc3ccccc32)ccc1O	-1	6	-6	32	-8	-8	.
Cc1noc(NS(=O)(=O)c2ccc(N/C=C\C(=O)c3cccs3)cc2)c1C	-68	-63	-3	-3	16	-15	.
CNc1ccc(/C=C/C(=O)c2cccc3ccccc23)cc1[N+](=O)[O-]	7	47*	8	-5	-12	3	13
c1cc2nnnn2nc1N1CCCCCC1	0	-1	-8	-1	-11	0	.
CC(C)(Oc1ccc(Br)cc1Cl)C(=O)Nc1ccon1	0	-9	2	1	0	-1	.
Cc1ccc(S(=O)(=O)N(CC(=O)Nc2ccc(Cl)c([N+](=O)[O-])c2)C2CCCCC2)cc1	-8	45*	2	7	0	10	18
O=C1Nc2ccccc2C1=O	1	44*	-4	-2	-16	4	14
O=C(NNc1ccccc1[N+](=O)[O-])Nc1cccc(Cl)c1	2	40*	1	-7	-5	2	25
Cc1cc(-c2csc(N)n2)c(C)n1C	7	43*	6	-1	0	9	16
Cc1c(C(=O)N(C)C)sc(NC(=O)c2cc([N+](=O)[O-])cc([N+](=O)[O-])c2)c1C#N	1	44*	-3	-1	-2	8	28
O=[N+]([O-])c1ccc(Cl)cc1NCc1cccnc1	2	51*	0	0	-5	-2	13
Cc1ccc(C)c(Nc2c([N+](=O)[O-])ccc3nonc23)c1	4	45*	-8	-1	-12	-15	18
COc1ccc(-c2[nH]n(-c3ccc([N+](=O)[O-])cc3)c(=O)c2C=NCc2ccc(F)cc2)cc1	20	10	-5	8	-1	4	.
Cc1cc(C)n(C(CC(=O)N2CCc3ccccc3C2)C(=O)O)n1 (stereo not given)	-5	44*	0	0	-9	2	10

Screening data deposited in PubChem BioAssay by several laboratories.
